Measurements taken from ChEMBL document CHEMBL1125286, “Zatosetron, a potent, selective, and long-acting 5HT3 receptor antagonist: synthesis and structure-activity relationships” (J Med Chem, 1992).

Assays:
[1] = biological target: T1, Serotonin 3 (5-HT3) receptor (Rattus norvegicus) (UniProt P35563+Q9JJ16); experiment: 5-hydroxytryptamine 3 receptor antagonistic activity was measured by the inhibition of 5H+ T-induced bradycardia after iv administration of 3 ug/kg dose in urethane-anesthetized rats; format: functional, organism-based
Summary of the method: (§1)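 Urethane-anesthetized rats; antagonist or saline given iv via femoral vein after heart rate settled (≤5 min) from an initial 5HT challenge (30 µg/kg iv). 5HT was given again 15 min later. Peak bradycardia measured, each rat its own control; % inhibition = difference between first and second responses. Groups of 3–16 rats, means ± SEM.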

[2] = biological target: T1, Serotonin 3 (5-HT3) receptor (Rattus norvegicus); experiment: Compound was tested for the inhibition of 5-HT-induced bradycardia after intravenous administration of 30 ug/kg dose in urethane-anesthetized rats; format: functional, organism-based
Summary of the method: (§2)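 Urethane-anesthetized rats. First 5HT challenge 30 μg/kg iv gives a transient bradycardia. Once heart rate is back at steady state (≤5 min), test compound or saline goes in via the femoral vein. 5HT 30 μg/kg iv is repeated 15 min later. % inhibition is the difference between first and second bradycardia at peak, each animal its own control. Means ± SEM, groups of 3–16 rats.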

[3] = biological target: T1, Serotonin 3 (5-HT3) receptor (Rattus norvegicus); experiment: 5-hydroxytryptamine 3 receptor antagonistic activity measured by inhibition of 5-HT-induced bradycardia (iv administration 10 ug/kg dose in urethane-anesthetized rats); format: functional, organism-based; summary of the method: as §2
[4] = biological target: T1, Serotonin 3 (5-HT3) receptor (Rattus norvegicus); experiment: 5-hydroxytryptamine 3 receptor antagonistic activity as inhibition of 5-HT-induced bradycardia after iv administration of 100 ug/kg dose in urethane-anesthetized rats; format: functional, organism-based; summary of the method: as §2
[5] = biological target: T1, Serotonin 3 (5-HT3) receptor (Rattus norvegicus); experiment: Compound was tested for the inhibition of 5-HT-induced bradycardia after peroral administration of 300 ug/kg dose in urethane-anesthetized rats; format: functional, organism-based
Summary of the method: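 Fasted rats dosed by gavage (5 mL/kg) with compound or distilled-water vehicle. Urethane anesthesia and surgical preparation 15–20 min before challenge. 5HT 0.03 mg/kg iv given 1 h after dosing. Peak bradycardia is compared with vehicle-treated controls. Means ± SEM, groups of 3–11 rats.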

[6] = biological target: T1, Serotonin 3 (5-HT3) receptor (Rattus norvegicus); experiment: Compound was tested for the inhibition of 5-HT-induced bradycardia after intravenous administration of 1 ug/kg dose in urethane-anesthetized rats; format: functional, organism-based; summary of the method: as §1
[7] = biological target: T1, Serotonin 3 (5-HT3) receptor (Rattus norvegicus); experiment: Compound was tested for the inhibition of 5-HT-induced bradycardia after peroral administration of 0.1 mg/kg at 16 hours in urethane-anesthetized rats; format: functional, organism-based; parameters: dose 0.1 mg/kg; conditions: at 0.1 mg/kg
Summary of the method: (§3)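 Duration study: antagonist or vehicle gavaged to conscious fasted rats (5 mL/kg). Rats were urethane-anesthetized and surgically prepared, then challenged with 5HT 0.03 mg/kg iv at the stated time after dosing. Vehicle-treated rats served as controls. Peak inhibition of bradycardia recorded in groups of 3–11, means ± SEM.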

[8] = biological target: T1, Serotonin 3 (5-HT3) receptor (Rattus norvegicus); experiment: Compound was tested for the inhibition of 5-HT-induced bradycardia after peroral administration of 0.1 mg/kg at 3 hours in urethane-anesthetized rats; format: functional, organism-based; parameters: dose 0.1 mg/kg; conditions: at 0.1 mg/kg; summary of the method: as §3
[9] = biological target: T1, Serotonin 3 (5-HT3) receptor (Rattus norvegicus); experiment: Inhibition of 5-HT-induced bradycardia by 5-hydroxytryptamine 3+; format: functional
[10] = biological target: T1, Serotonin 3 (5-HT3) receptor (Rattus norvegicus); experiment: Compound was tested for the inhibition of 5-HT-induced bradycardia after peroral administration of 30 ug/kg dose in urethane-anesthetized rats; format: functional, organism-based
Summary of the method: (§4)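 Fasted rats gavaged (5 mL/kg) with antagonist or vehicle (distilled water). Urethane anesthesia and surgical preparation followed, 15–20 min before 5HT challenge. 5HT 30 µg/kg iv given 1 h after dosing, with vehicle-treated rats as controls. Peak % inhibition of bradycardia in groups of 3–11, means ± SEM.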

[11] = biological target: T1, Serotonin 3 (5-HT3) receptor (Rattus norvegicus); experiment: Compound was tested for the inhibition of 5-HT-induced bradycardia after peroral administration of 100 ug/kg dose in urethane-anesthetized rats; format: functional, organism-based; summary of the method: as §4
[12] = biological target: T1, Serotonin 3 (5-HT3) receptor (Rattus norvegicus); experiment: Compound was tested for the inhibition of 5-HT-induced bradycardia after peroral administration of 0.1 mg/kg at 6 hours in urethane-anesthetized rats; format: functional, organism-based; parameters: dose 0.1 mg/kg; conditions: at 0.1 mg/kg; summary of the method: as §3
[13] = biological target: T1, Serotonin 3 (5-HT3) receptor (Rattus norvegicus); experiment: Compound was tested for the inhibition of 5-HT-induced bradycardia after intravenous administration of 0.3 ug/kg dose in urethane-anesthetized rats; format: functional, organism-based; summary of the method: as §1
[14] = system: Serotonin 3 receptor (Cavia porcellus); experiment: In vitro binding affinity was measured for 5-hydroxytryptamine 3 receptor in the guinea pig ileum.
[15] = biological target: T1, Serotonin 3 (5-HT3) receptor (Rattus norvegicus); experiment: Compound was tested for the inhibition of 5-HT-induced bradycardia after peroral administration of 0.1 mg/kg at 0.5 hours in urethane-anesthetized rats; format: functional, organism-based; parameters: dose 0.1 mg/kg; conditions: at 0.1 mg/kg; summary of the method: as §3
[16] = biological target: T1, Serotonin 3 (5-HT3) receptor (Rattus norvegicus); experiment: Compound was tested for the inhibition of 5-HT-induced bradycardia after peroral administration of 0.1 mg/kg at 1 hour in urethane-anesthetized rats; format: functional, organism-based; parameters: dose 0.1 mg/kg; conditions: at 0.1 mg/kg; summary of the method: as §3
[17] = biological target: T1, Serotonin 3 (5-HT3) receptor (Rattus norvegicus); experiment: Compound was tested for the inhibition of 5-HT-induced bradycardia after peroral administration of 1000 ug/kg dose in urethane-anesthetized rats; format: functional, organism-based; summary of the method: as §4
[18] = biological target: T1, Serotonin 3 (5-HT3) receptor (Rattus norvegicus); experiment: Compound was tested for the inhibition of 5-HT-induced bradycardia after peroral administration in urethane-anesthetized rats
[19] = biological target: T1, Serotonin 3 (5-HT3) receptor (Rattus norvegicus); experiment: 5-hydroxytryptamine 3 receptor antagonistic activity was measured by the inhibition of 5H+ T-induced bradycardia after iv administration of 1000 ug/kg dose in urethane-anesthetized rats; format: functional, organism-based; summary of the method: as §2
[20] = biological target: T1, Serotonin 3 (5-HT3) receptor (Rattus norvegicus); experiment: 5-hydroxytryptamine 3 receptor antagonistic activity was measured by the inhibition of 5-HT-induced bradycardia after iv administration of 1000 ug/kg dose in urethane-anesthetized rats; format: functional, organism-based; summary of the method: as §2

Compound CC1Oc2c(C(=O)OC3CC4CCC(C3)N4C)cccc2C1C (stereo in doubt; 27) has an inhibition [1] of 35.6%, an inhibition [2] of 47.3% and an inhibition [3] of 32.7%.

With CN1C2CCC1CC(NC(=O)c1ccc(Cl)c3c1OC(C)(C)C3)C2 (stereo not drawn) the inhibition [3] was 1.9%.

Work on CN1[C@@H]2CC[C@H]1C[C@@H](OC(=O)c1cc(Cl)cc(Cl)c1)C2 yielded an inhibition [4] of 71.4% and an inhibition [3] of 9.7%.

COc1cc2c(c(C(=O)OC3CC4CCC(C3)N4C)c1)OC(C)C2 (stereo not drawn) was tested, and the inhibition [3] was 4.1%.

CC1Cc2cc(Cl)cc(C(=O)NC3CC4CCC(C3)N4C)c2O1 (stereo not drawn) gave an inhibition [5] of 89.7%, an inhibition [6] of 58.1% and an inhibition [7] of 0%. For the same compound, the inhibition [8] was 75.2%, the inhibition [1] was 79.8% and the ED50 [9] was 0.001 mg/kg. It also gave an inhibition [10] of 21.9%, an inhibition [11] of 74.6% and an inhibition [12] of 71.4%. It also gave an inhibition [13] of 11%, a -Log KB [14] of 8.27 and an inhibition [15] of 87%. It also gave an inhibition [3] of 80%, an inhibition [16] of 74.6% and an inhibition [17] of 94.6%. The ED50 [18] was 0.063 mg/kg.

With CN1C2CCC1CC(OC(=O)c1ccccc1Oc1ccccc1)C2 (stereo not drawn) the inhibition [19] was 54.5%.

Work on CN1C2CCC1CC(NC(=O)c1ccc3c(c1)OC(C)(C)C3)C2 (stereo not drawn) yielded an inhibition [3] of 0%.

For CN1C2CCC1CC(OC(=O)c1ccccc1-c1ccccc1)C2 (stereo not drawn), the inhibition [20] was 47.3%.

Compound COc1cc2c(c(C(=O)NC3CC4CCC(C3)N4C)c1)OC(C)(C)C2 (stereo not drawn) has an inhibition [3] of 2.9%.

Work on CN1C2CCC1CC(OC(=O)c1cccc3c1Cc1ccccc1-3)C2 (stereo not drawn) yielded an inhibition [19] of 51%.
